Publication PMC4883117 (Fitoterapia, 2015)
Several values for one entry are separate records, joined by “and”; a condition that tells them apart may be missing. Equal values may be shown once. Read-outs that look alike come from different tables or passages of the source.

What was measured:
THP1 cells = test: Cytotoxicity against THP1 cell cultures; type: cell-based, human
[1] = system: Trypanosoma brucei brucei; test: In vitro antitrypanosomal Alamar Blue assay on T. brucei trypomastigote cultures; type: cell-based; conditions: for Antitrypanosomal activity IC50 / Antitrypanosomal activity IC90: T. b. brucei, 37 °C, mean ± S.D. of duplicate observations, tested range 0.4–10 μg/mL; for IC50 / IC90: Trypanosoma brucei; for IC50: read-out: Antitrypanosomal activity IC50; for IC90: read-out: Antitrypanosomal activity IC90
In short: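 T. b. brucei trypomastigotes seeded at 2 × 10^6 cell/mL and exposed to test compound at three concentrations (40–1.6 or […]). Incubated 72 h at 37 °C, then parasite growth read by Alamar Blue. IC50 and IC90 were fitted from dose–response curves and given as mean ± S.D. of duplicate observations. Difluoromethylornithine served as positive control.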

μ-opioid receptors = μ-opioid receptors (Homo sapiens, UniProt P35372); test: Opioid receptor radioligand binding assay; conditions: for Ki: read-out: μ-opioid receptor Ki; for IC50: read-out: μ-opioid receptor binding IC50
[2] = Cytotoxicity against THP1 cell cultures; type: cell-based, human; conditions: human, THP1 cells

Sequence of μ-opioid receptors (P35372 whole entry): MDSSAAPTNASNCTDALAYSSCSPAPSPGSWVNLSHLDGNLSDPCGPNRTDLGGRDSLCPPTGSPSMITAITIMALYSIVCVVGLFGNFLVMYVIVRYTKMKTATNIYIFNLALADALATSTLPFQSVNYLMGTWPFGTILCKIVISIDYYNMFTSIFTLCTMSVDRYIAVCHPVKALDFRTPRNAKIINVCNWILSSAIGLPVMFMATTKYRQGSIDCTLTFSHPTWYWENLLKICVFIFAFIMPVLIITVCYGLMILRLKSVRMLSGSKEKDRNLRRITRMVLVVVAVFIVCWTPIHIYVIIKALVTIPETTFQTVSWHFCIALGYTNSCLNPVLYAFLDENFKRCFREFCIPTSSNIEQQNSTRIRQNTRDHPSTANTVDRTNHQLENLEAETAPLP

Compound: C/C(=C\C=C\[C@@H](C)[C@H]1CC[C@@]2(C)C3=C(CC[C@]12CO)[C@@]1(C)CC[C@H](O[C@@H]2O[C@H](CO)[C@@H](O[C@@H]4O[C@H](CO)[C@@H](O)[C@H](O)[C@H]4O)[C@H](O)[C@H]2O[C@@H]2O[C@H](CO)[C@@H](O)[C@H](O)[C@H]2O[C@@H]2O[C@@H](C)[C@H](O)[C@@H](O)[C@H]2O)C(C)(C)[C@@H]1CC3)C(=O)N[C@@H]1C(=O)O[C@H](C)[C@@H]1C [Compound 5, N-(2S, 3R, 4R-3-methyl-4-pentanolid-2-yl)-18-hydroxylanosta-8 (9), 22E, 24E-trien-27-amide-3-O-[α-L-rhamnopyranosyl-(1→2)-O-β-D-glucopyranosyl-(1→2)]-[β-D-glucopyranosyl-(1→4)]-β-D-glucopyranoside]
- THP1 cell toxicity IC50 (THP1 cells): >10 µg/mL
- Antitrypanosomal activity IC50 ([1]; 72 h): >10 µg/mL
- Antitrypanosomal activity IC90 ([1]; 72 h): >10 µg/mL
- antitrypanosomal activity (in words) ([1]; tested concentrations range 0.32–8.23 μM): no antitrypanosomal activity

Compound: Heinsiagenin A 3-O-[α-L-rhamnopyranosyl-(1→2)-β-D-glucopyranosyl-(1→2)]-[β-D-glucopyranosyl-(1→4)]-β-D-glucopyranoside [Compound 2]
- radio ligand displacement in μ-opioid receptor binding assay (μ-opioid receptors): 61.0%
- Ki (μ-opioid receptors): 0.872 µM and 0.87 µM
- IC50 (μ-opioid receptors): 1.74 µM
- THP1 cell toxicity IC50 (THP1 cells): >10 µg/mL
- Antitrypanosomal activity IC50 ([1]; 72 h): 3.08 µg/mL
- Antitrypanosomal activity IC90 ([1]; 72 h): 4.27 µg/mL

Compound: 2α-Hydroxyheinsiagenin A 3-O-[α-L-rhamnopyranosyl-(1→2)-β-D-glucopyranosyl-(1→2)]-β-D-glucopyranoside [Compound 3]
- THP1 cell toxicity IC50 (THP1 cells): >10 µg/mL
- Antitrypanosomal activity IC50 ([1]; 72 h): 2.75 µg/mL
- Antitrypanosomal activity IC90 ([1]; 72 h): 3.53 µg/mL

Compound: 2α-Hydroxyheinsiagenin A 3-O-[β-D-glucopyranosyl-(1→2)]-[β-D-glucopyranosyl]-(1→4)]-β-D-glucopyranoside [Compound 4]
- THP1 cell toxicity IC50 (THP1 cells): >10 µg/mL
- Antitrypanosomal activity IC50 ([1]; 72 h): 3.04 µg/mL
- Antitrypanosomal activity IC90 ([1]; 72 h): 4.64 µg/mL

Compound: Heinsiagenin A 3-O-[α-L-rhamnopyranosyl-(1→2)-β-D-glucopyranosyl-(1→2)]-β-D-glucopyranoside [Compound 1]
- radio ligand displacement in μ-opioid receptor binding assay (μ-opioid receptors): 65.9%
- Ki (μ-opioid receptors): 9.94 µM
- IC50 (μ-opioid receptors): 19.9 µM
- THP1 cell toxicity IC50 (THP1 cells): >10 µg/mL
- Antitrypanosomal activity IC50 ([1]; 72 h): 9.13 µg/mL
- Antitrypanosomal activity IC90 ([1]; 72 h): 11.05 µg/mL

Compound: NCCCC(N)(C(=O)O)C(F)F (stereo not drawn) [DFMO, difluoromethylornithine, reference compound]
- IC50 [2]: > 10 µg/mL
- IC50 ([1]; 72 h): 2.38 µg/mL
- IC90 ([1]; 72 h): 5.28 µg/mL
- IC50 [1]: 13.1 µM
- IC90 [1]: 29 µM
